According to ChEMBL document CHEMBL2311375, “Synthesis and characterization of a small analogue of the anticancer natural product leinamycin” (Bioorg Med Chem, 2013):
Active and inactive are the calls of the source. The calls are words filed in the database; no cut-off is given here.

Experiments:
[1] = Induction of oxidative supercoiled double-stranded plasmid DNA strand (unknown origin) cleavage at 250 uM after 3 to 15 hrs using ethidium bromide staining by agarose gel electrophoresis in presence of 375 uM 2-mercaptoethanol and catalase
In short: (§1)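 Supercoiled plasmid DNA (30 μM bp) incubated 3–15 h at 37 °C in sodium phosphate buffer (50 mM, pH 7) with 10% v/v acetonitrile. Final concentrations: compound 250 μM, 2-mercaptoethanol 375 μM where added. Catalase (100 μg/mL) added before compound where used. Forms I and II resolved on 0.9% agarose gel (80 V, 3 h, 1x TAE), stained with ethidium bromide, visualized by UV and quantified by image analysis. Breaks per plasmid S = −ln f1, f1 = fraction form I.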

[2] = Induction of supercoiled double-stranded plasmid DNA strand (unknown origin) cleavage at 250 uM after 3 to 15 hrs using ethidium bromide staining by agarose gel electrophoresis; in short: as §1
[3] = Induction of oxidative supercoiled double-stranded plasmid DNA strand (unknown origin) cleavage at 250 uM after 3 to 15 hrs using ethidium bromide staining by agarose gel electrophoresis in presence of 375 uM 2-mercaptoethanol; in short: as §1

Row | Activity [1] | Activity [2] | Activity [3] | Structure (SMILES)
1 | inactive | inactive | Active | CC(C)=CCCC1(C)CC(=O)S[S+]1[O-] (configuration not stated)
2 | inactive | inactive | Active | CC(C)=CCCC1(C)CC(=O)S[S+]1[O-] (mixture of isomers)
3 | inactive | inactive | Active | O=c1s[s+]([O-])c2ccccc12 (configuration not stated)
4 | inactive | inactive | Active | CC(C)=CCCC1(C)CC(=O)S[S+]1[O-] (single isomer, unassigned)
